Measured values: ChEMBL document CHEMBL3526115, “Differences in the pharmacokinetics of 4-amino-3-chlorophenyl hydrogen sulfate, a metabolite of resatorvid, in rats and dogs” (Drug Metab Dispos, 2012)

Key:
[1] = Ratio of drug level in kidney to plasma in Crj:CD(SD)IGS rat at 0.25 mg/hr, iv administered as continuous infusion by HPLC-based liquid scintillation counting analysis; assay type: ADME, organism-based
Summary of the method: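 Rats received [14C]M-III in saline by continuous jugular-vein infusion for 4 h (0.5 mg/rat/h per methods; 0.25 mg/h in legend), then aortic blood and kidneys were collected. Dogs received a 0.5 mg/kg iv bolus, with blood and kidneys (cortex and medulla separated) collected at 24 h. 14C was measured in tissue homogenates and plasma as a tissue/plasma ratio. Rat n = 3, dog n = 2.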

[2] = Drug uptake in Beagle dog plasma at 0.5 mg/kg, iv administered as bolus dose after 5 mins by HPLC-based liquid scintillation counting analysis; assay type: ADME, organism-based, Canis lupus familiaris; parameters: dose 0.5 mg/kg, route intravenous
Summary of the method: (§1)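 [14C]M-III in saline given as a single iv bolus at 0.5 mg/kg to male rats (tail-vein blood, 5 min–24 h) or male beagle dogs (cephalic-vein blood, 5 min–168 h). Heparinized plasma counted for radioactivity; M-III quantified by HPLC with fraction collection and liquid scintillation counting. C5 min read directly; terminal t1/2 by linear regression, kel = ln2/t1/2, Vd = dose/back-extrapolated C0, CLtot = dose/AUCinf. Mean ± S.D., n = 3.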

[3] = Terminal half life in Beagle dog at 0.5 mg/kg, iv administered as bolus dose by HPLC-based liquid scintillation counting analysis; assay type: ADME, organism-based, Canis lupus familiaris; parameters: dose 0.5 mg/kg, route intravenous; conditions: in vivo, read-out: beta t1/2 (converted); summary of the method: as §1
[4] = Apparent volume of distribution in Beagle dog at 0.5 mg/kg, iv administered as bolus dose by HPLC-based liquid scintillation counting analysis; assay type: ADME, organism-based, Canis lupus familiaris; parameters: dose 0.5 mg/kg, route intravenous; conditions: in vivo, read-out: Vd(app); summary of the method: as §1
[5] = In vitro plasma protein binding in rat at 0.5 ug/ml by ultrafiltration method; assay type: ADME, cell-free; conditions: read-out: PPB (converted)
Summary of the method: (§2)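 [14C]M-III in saline was added to rat or dog plasma at final 0.5, 5 and 50 µg/ml. Plasma was ultrafiltered by centrifugation at 1500g and 37°C for 10 min, and 14C was measured in plasma and filtrate. Mean ± S.D., n = 3.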

[6] = In vitro plasma protein binding in dog at 5 ug/ml by ultrafiltration method; assay type: ADME, cell-free, Canis lupus familiaris; conditions: read-out: PPB (converted); summary of the method: as §2
[7] = Drug excretion in Beagle dog urine assessed as excretion ratio of [14C] at 0.5 mg/kg, iv administered as bolus dose measured from 0 to 168 hrs by HPLC-based liquid scintillation counting analysis; assay type: ADME, organism-based, Canis lupus familiaris; parameters: dose 0.5 mg/kg, route intravenous; conditions: in vivo
Summary of the method: (§3)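 Male rats in metabolic cages with urine/feces separator, or beagle dogs, after a 0.5 mg/kg iv bolus of [14C]M-III in saline. Radioactivity in urine and feces collected 0–24 h (rats) or 0–168 h (dogs) was counted and expressed as percent of dose. Mean ± S.D., n = 3.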

[8] = Drug excretion in Crj:CD(SD)IGS rat feces assessed as excretion ratio of [14C] at 0.5 mg/kg, iv administered as bolus dose measured from 0 to 24 hrs by HPLC-based liquid scintillation counting analysis; assay type: ADME, organism-based; parameters: dose 0.5 mg/kg, route intravenous; conditions: in vivo; summary of the method: as §3
[9] = Drug recovery in Beagle dog urine at 0.5 mg/kg, iv administered as bolus dose measured from 0 to 168 hrs by HPLC-based liquid scintillation counting analysis; assay type: ADME, organism-based, Canis lupus familiaris; parameters: dose 0.5 mg/kg, route intravenous; conditions: read-out: Drug recovery
Summary of the method: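 After a 0.5 mg/kg iv bolus of [14C]M-III, urine was collected 0–24 h (rat) or 0–168 h (dog) and injected directly onto HPLC with fraction collection and scintillation counting. M-III in urine was derived from the urinary 14C excretion ratio and the [14C]M-III composition. CLrenal = urinary M-III amount / AUC0–24 h (rat) or AUC0–168 h (dog). Unbound CLrenal = CLrenal / free fraction.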

[10] = AUC infinity in Crj:CD(SD)IGS rat at 0.5 mg/kg, iv administered as bolus dose by HPLC-based liquid scintillation counting analysis; assay type: ADME, organism-based; parameters: time infinity, dose 0.5 mg/kg, route intravenous; conditions: plasma
Summary of the method: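 Male Crj:CD(SD)IGS rats (285–324 g, 8 weeks) were given [14C]M-III in saline (0.5 mg/ml) as an IV bolus of 0.5 mg–2.6 MBq/kg. Tail-vein blood was sampled from 5 min to 24 h to give heparinized plasma. After acetonitrile deproteinization, samples went through HPLC with fraction collection and scintillation counting. AUCinf = AUClast + Clast/kel, with terminal kel from linear regression; n = 3.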

[11] = Total body clearance in Crj:CD(SD)IGS rat at 0.5 mg/kg, iv administered as bolus dose by HPLC-based liquid scintillation counting analysis; assay type: ADME, organism-based; parameters: dose 0.5 mg/kg, route intravenous; conditions: in vivo; summary of the method: as §1
[12] = Plasma concentration in Crj:CD(SD)IGS rat at 0.125 mg/hr, iv administered as continuous infusion measured after 3 hrs by HPLC based liquid scintillation counting analysis in presence of probenecid; assay type: ADME, organism-based; conditions: with probenecid (dose not stated)
Summary of the method: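 Rats were continuously infused iv with [14C]M-III at 0.125 mg/rat/h, plus probenecid (4.7, 9.4, 18.6 mg/rat/h) or vehicle. Femoral-artery blood was taken at 0.5, 1, 2, 3 and 4 h, with terminal aortic blood at 5 h. Plasma radioactivity was measured, with probenecid quantified by HPLC-UV at 240 nm against spiked-plasma calibration from 0.1 to 100 µg/ml.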

[13] = Total body clearance in Crj:CD(SD)IGS rat at 0.125 mg/hr, iv administered as continuous infusion by HPLC based liquid scintillation counting analysis in presence of 62 mg/hr/kg probenecid; assay type: ADME, organism-based; conditions: in vivo, with probenecid 62 mg/hr/kg
Summary of the method: (§4)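 Rats received a continuous iv infusion of [14C]M-III at 0.125 mg/rat/h, with probenecid co-infused at 16, 31 or 62 mg/h/kg or vehicle alone, for 5 h. Arterial plasma was sampled during infusion. CLtot = infusion rate / steady-state plasma M-III (120–180 min). Unbound fraction was measured by ultrafiltration of 5-h plasma (10,000 MWCO, 1500g, 37°C, 10 min). CLint = CLtot / unbound ratio.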

Rattus norvegicus [14] = experiment: Intrinsic total body clearance in Crj:CD(SD)IGS rat at 0.125 mg/hr, iv administered as continuous infusion by HPLC based liquid scintillation counting analysis; assay type: ADME, organism-based; conditions: in vivo; summary of the method: as §4
Rattus norvegicus [15] = experiment: Intrinsic total body clearance in Crj:CD(SD)IGS rat at 0.125 mg/hr, iv administered as continuous infusion by HPLC based liquid scintillation counting analysis in presence of 16 mg/hr/kg probenecid; assay type: ADME, organism-based; conditions: in vivo; summary of the method: as §4
Rattus norvegicus [16] = experiment: Intrinsic total body clearance in Crj:CD(SD)IGS rat at 0.125 mg/hr, iv administered as continuous infusion by HPLC based liquid scintillation counting analysis in presence of 31 mg/hr/kg probenecid; assay type: ADME, organism-based; conditions: in vivo; summary of the method: as §4
Rattus norvegicus [17] = experiment: Intrinsic total body clearance in Crj:CD(SD)IGS rat at 0.125 mg/hr, iv administered as continuous infusion by HPLC based liquid scintillation counting analysis in presence of 62 mg/hr/kg probenecid; assay type: ADME, organism-based; conditions: in vivo; summary of the method: as §4
[18] = In vivo plasma protein binding in Crj:CD(SD)IGS rat at 0.125 mg/hr, iv administered as continuous infusion by ultrafiltration method in presence of 62 mg/hr/kg probenecid; assay type: ADME, organism-based; conditions: with probenecid 62 mg/hr/kg, read-out: PPB (converted); summary of the method: as §4
[19] = Unbound fraction in Crj:CD(SD)IGS rat plasma at 0.125 mg/hr, iv administered as continuous infusion by ultrafiltration method in presence of 16 mg/hr/kg probenecid; assay type: ADME, organism-based; conditions: with probenecid 16 mg/hr/kg; summary of the method: as §4

Compound N[14c]1[14cH][14cH][14c](OS(=O)(=O)O)[14cH][14c]1Cl has a Kp [1] of 3.5, a concentration at 5 min [2] of 4690 ng/mL and a half-life [3] of 120 h. The Vd [4] was 0.0989 L/kg, the fraction unbound at 0.5 ug/ml [5] was 0.075 and the fraction unbound at 5 ug/ml [6] was 0.087. It also gave a Drug excretion [7] of 44.6%, a Drug excretion [8] of 10.3% and a dose excreted [9] of 19.5%. For the same compound, the AUC(0-inf) [10] was 802 ng·h/mL, the clearance [11] was 10.5 mL/min/kg and the concentration at 3 h [12] was 3600 ng/mL. It also gave a clearance [13] of 1.83 mL/min/kg, a clearance (Rattus norvegicus [14]) of 130 mL/min/kg and a CL (Rattus norvegicus [15]) of 53.83 mL/min/kg. For the same compound, the CL (Rattus norvegicus [16]) was 11.9 mL/min/kg, the CL (Rattus norvegicus [17]) was 9.38 mL/min/kg and the fraction unbound [18] was 0.184. The fraction unbound [19] was 0.078.
